Laboratory results from ChEMBL document CHEMBL2069278, “Novel substituted benzothiophene and thienothiophene carboxanilides and quinolones: synthesis, photochemical synthesis, DNA-binding properties, antitumor evaluation and 3D-derived QSAR analysis” (J Med Chem, 2012).
Activity calls are given as the source filed them. No cut-off for these calls is given here.

Columns and labels:
[1] = tested on: MOLT-4; assay: Cytotoxicity against human MOLT4 cells after 72 hrs by MTT assay; format: functional, cell-based; conditions: MOLT-4, 72 h
Outline: (§1)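 Cells seeded on day 0 at 1 × 10^4 to 3 × 10^4 cells/mL (adherent lines in DMEM, MOLT-4 in suspension in RPMI, 10% FBS, 37 °C, 5% CO2); 10-fold dilutions 10−8–10−4 M for 72 h; MTT, OD 570 nm; percentage growth versus time-zero and control; IC50 by linear regression; quadruplicate, at least two experiments.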

[2] = tested on: HCT-116; assay: Cytotoxicity against human HCT116 cells after 72 hrs by MTT assay; format: functional, cell-based; conditions: HCT-116, 72 h; outline: as §1
[3] = tested on: SW-620; assay: Cytotoxicity against human SW620 cells after 72 hrs by MTT assay; format: functional, cell-based; conditions: SW-620, 72 h; outline: as §1
[4] = tested on: MCF7; assay: Cytotoxicity against human MCF7 cells after 72 hrs by MTT assay; format: functional, cell-based; conditions: MCF7, 72 h; outline: as §1
[5] = tested on: NCI-H460; assay: Cytotoxicity against human H460 cells after 72 hrs by MTT assay; format: functional, cell-based; conditions: NCI-H460, 72 h; outline: as §1
[6] = tested on: Nucleic Acid; assay: Binding affinity to radiolabeled Pvu2 DNA after 15 mins by Dnase1 footprinting assay; format: nucleic-acid assay
Outline: (§2)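 265 bp EcoRI/PvuII pBluescript fragment, 3′-end labeled with α-[32P]dATP by Klenow. Compounds at increasing concentrations pre-equilibrated with DNA 15 min at 37 °C, then DNase I (final 0.002 unit/mL) in 20 mM NaCl, 2 mM MgCl2, 2 mM MnCl2, pH 7.3, 4 min digestion; products resolved on denaturing 8% polyacrylamide/8 M urea gel, G-track for base positions.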

[7] = target: DNA topoisomerase 2-alpha (Homo sapiens) (UniProt P11388); assay: Inhibition of human topoisomerase 2-mediated DNA cleavage at 50 uM incubated for 45 mins followed by enzyme addition measured after 30 mins by agarose gel electrophoresis
Outline: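 Compounds (50 μM) incubated with 350 ng supercoiled pUC19 before topoisomerase II addition; gel quantified for percentage poisoning normalized to etoposide at the same concentration.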

[8] = tested on: HCT-116; assay: Induction of cell cycle arrest in human HCT116 cells assessed as accumulation at G1 phase at 1 to 5 uM by propidium iodide based flow cytometry; format: functional; conditions: TDE = time-dependent effect
Outline: (§3)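 HCT116 cells (2 × 10^5 per well) treated after 24 h with 1 or 5 μM for 24 and 48 h; floating and attached cells pooled, fixed in 70% ethanol, stained with 50 μg/mL propidium iodide plus RNase A; 20 000 events by flow cytometry; phase percentages from DNA histograms; duplicate, repeated at least twice.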

[9] = tested on: HCT-116; assay: Induction of cell cycle arrest in human HCT116 cells assessed as accumulation at G2/M phase at 1 to 5 uM by propidium iodide based flow cytometry; format: functional; conditions: TDE = time-dependent effect; outline: as §3
[10] = tested on: HCT-116; assay: Induction of cell cycle arrest in human HCT116 cells assessed as accumulation at G1 phase after 24 to 48 hrs by propidium iodide based flow cytometry; format: functional; outline: as §3
[11] = tested on: HCT-116; assay: Induction of cell cycle arrest in human HCT116 cells assessed as accumulation at G2/M phase after 24 to 48 hrs by propidium iodide based flow cytometry; format: functional; outline: as §3
[12] = tested on: Nucleic Acid; assay: Binding affinity to AT rich site of Pvu2 DNA by densitometric analysis; format: nucleic-acid assay; outline: as §2
[13] = tested on: Nucleic Acid; assay: Binding affinity to calf thymus DNA assessed as change in melting temperature at drug/base pair ratio of 0.25 by UV-visible spectrophotometric analysis; format: nucleic-acid assay; conditions: Bos taurus
Outline: (§4)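 Melting: 20 μM CT-DNA or poly(dAdT)2 alone or with compound (drug/base pair ratio 0.01−0.5) in BPE buffer (6 mM Na2HPO4, 2 mM NaH2PO4, 1 mM EDTA, pH 7.1); A260 read each minute from 20 to 100 °C at 1 °C/min; Tm from midpoint of hyperchromic transition (first-derivative plots); ΔTm = Tm[drug+DNA] − Tm[DNA alone].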

[14] = tested on: Nucleic Acid; assay: Binding affinity to calf thymus DNA assessed as change in melting temperature at drug/base pair ratio of 0.5 by UV-visible spectrophotometric analysis; format: nucleic-acid assay; conditions: Bos taurus; outline: as §4
[15] = target: T1, DNA topoisomerase 1 (Homo sapiens) (UniProt P11387); assay: Inhibition of human topoisomerase 1-mediated supercoiled pUC19 plasmid DNA relaxation at 0.5 to 2 uM incubated for 45 mins followed by enzyme addition measured after 30 mins by agarose gel electrophoresis
T1 sequence (whole entry): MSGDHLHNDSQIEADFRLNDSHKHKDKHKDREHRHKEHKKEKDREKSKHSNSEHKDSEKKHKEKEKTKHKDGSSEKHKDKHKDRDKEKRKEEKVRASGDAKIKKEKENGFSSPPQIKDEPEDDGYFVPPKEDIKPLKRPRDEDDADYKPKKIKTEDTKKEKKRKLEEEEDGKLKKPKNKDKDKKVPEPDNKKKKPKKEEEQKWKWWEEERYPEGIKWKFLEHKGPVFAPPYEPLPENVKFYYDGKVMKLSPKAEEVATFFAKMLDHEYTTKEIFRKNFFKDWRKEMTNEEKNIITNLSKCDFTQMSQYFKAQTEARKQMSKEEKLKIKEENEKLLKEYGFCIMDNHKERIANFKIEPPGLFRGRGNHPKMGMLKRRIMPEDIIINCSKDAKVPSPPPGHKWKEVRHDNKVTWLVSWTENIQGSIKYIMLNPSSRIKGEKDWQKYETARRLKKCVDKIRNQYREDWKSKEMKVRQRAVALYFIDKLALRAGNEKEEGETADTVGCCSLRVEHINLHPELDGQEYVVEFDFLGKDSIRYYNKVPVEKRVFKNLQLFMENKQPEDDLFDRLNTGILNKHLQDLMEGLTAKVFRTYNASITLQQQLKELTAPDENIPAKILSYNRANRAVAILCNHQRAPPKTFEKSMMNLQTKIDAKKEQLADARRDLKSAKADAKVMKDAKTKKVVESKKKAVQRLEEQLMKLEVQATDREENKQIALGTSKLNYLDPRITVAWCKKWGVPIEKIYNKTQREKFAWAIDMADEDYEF
Outline: (§5)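 Graded compound concentrations preincubated with supercoiled pUC19, then 4 units human topoisomerase I, 37 °C for 45 min in relaxation buffer; stopped with 0.25% SDS and 250 μg/mL proteinase K, 30 min at 50 °C; 1% agarose gel without ethidium bromide, 2 h at 120 V in TBE, then stained with ethidium bromide.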

[16] = target: T1, DNA topoisomerase 1 (Homo sapiens); assay: Inhibition of human topoisomerase 1-mediated DNA cleavage at 10 uM incubated for 45 mins followed by enzyme addition measured after 30 mins by agarose gel electrophoresis
Outline: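 Topo I cleavage run like the relaxation assay (pUC19, 4 units human topoisomerase I, 37 °C, 45 min; SDS/proteinase K stop), but samples run on 1% agarose gel containing ethidium bromide; camptothecin 20 μM as poisoning control.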

[17] = tested on: Nucleic Acid; assay: Binding affinity to calf thymus DNA assessed as DNA intercalation at 50 uM by circular dichroism spectra analysis; format: nucleic-acid assay; conditions: Bos taurus
Outline: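 CD: 50 μM compound with 200 μM CT-DNA in BPE buffer, alone or plus 10 or 100 mM NaCl; spectra 480–230 nm, 10 mm quartz cell, 20 °C; compound without DNA as control for intrinsic CD.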

[18] = target: T1, DNA topoisomerase 1 (Homo sapiens); assay: Inhibition of human topoisomerase 1-mediated supercoiled pUC19 plasmid DNA relaxation at 50 uM incubated for 45 mins followed by enzyme addition measured after 30 mins by agarose gel electrophoresis; outline: as §5
[19] = tested on: Nucleic Acid; assay: Binding affinity to calf thymus DNA assessed as change in melting temperature at drug/base pair ratio of 0.025 by UV-visible spectrophotometric analysis; format: nucleic-acid assay; conditions: Bos taurus; outline: as §4
[20] = tested on: Nucleic Acid; assay: Binding affinity to calf thymus DNA assessed as change in melting temperature at drug/base pair ratio of 0.01 by UV-visible spectrophotometric analysis; format: nucleic-acid assay; conditions: Bos taurus; outline: as §4
[21] = tested on: Nucleic Acid; assay: Binding affinity to calf thymus DNA assessed as change in melting temperature at drug/base pair ratio of 0.1 by UV-visible spectrophotometric analysis; format: nucleic-acid assay; conditions: Bos taurus; outline: as §4

Sequence of DNA topoisomerase 2-alpha (Homo sapiens) (P11388 whole entry): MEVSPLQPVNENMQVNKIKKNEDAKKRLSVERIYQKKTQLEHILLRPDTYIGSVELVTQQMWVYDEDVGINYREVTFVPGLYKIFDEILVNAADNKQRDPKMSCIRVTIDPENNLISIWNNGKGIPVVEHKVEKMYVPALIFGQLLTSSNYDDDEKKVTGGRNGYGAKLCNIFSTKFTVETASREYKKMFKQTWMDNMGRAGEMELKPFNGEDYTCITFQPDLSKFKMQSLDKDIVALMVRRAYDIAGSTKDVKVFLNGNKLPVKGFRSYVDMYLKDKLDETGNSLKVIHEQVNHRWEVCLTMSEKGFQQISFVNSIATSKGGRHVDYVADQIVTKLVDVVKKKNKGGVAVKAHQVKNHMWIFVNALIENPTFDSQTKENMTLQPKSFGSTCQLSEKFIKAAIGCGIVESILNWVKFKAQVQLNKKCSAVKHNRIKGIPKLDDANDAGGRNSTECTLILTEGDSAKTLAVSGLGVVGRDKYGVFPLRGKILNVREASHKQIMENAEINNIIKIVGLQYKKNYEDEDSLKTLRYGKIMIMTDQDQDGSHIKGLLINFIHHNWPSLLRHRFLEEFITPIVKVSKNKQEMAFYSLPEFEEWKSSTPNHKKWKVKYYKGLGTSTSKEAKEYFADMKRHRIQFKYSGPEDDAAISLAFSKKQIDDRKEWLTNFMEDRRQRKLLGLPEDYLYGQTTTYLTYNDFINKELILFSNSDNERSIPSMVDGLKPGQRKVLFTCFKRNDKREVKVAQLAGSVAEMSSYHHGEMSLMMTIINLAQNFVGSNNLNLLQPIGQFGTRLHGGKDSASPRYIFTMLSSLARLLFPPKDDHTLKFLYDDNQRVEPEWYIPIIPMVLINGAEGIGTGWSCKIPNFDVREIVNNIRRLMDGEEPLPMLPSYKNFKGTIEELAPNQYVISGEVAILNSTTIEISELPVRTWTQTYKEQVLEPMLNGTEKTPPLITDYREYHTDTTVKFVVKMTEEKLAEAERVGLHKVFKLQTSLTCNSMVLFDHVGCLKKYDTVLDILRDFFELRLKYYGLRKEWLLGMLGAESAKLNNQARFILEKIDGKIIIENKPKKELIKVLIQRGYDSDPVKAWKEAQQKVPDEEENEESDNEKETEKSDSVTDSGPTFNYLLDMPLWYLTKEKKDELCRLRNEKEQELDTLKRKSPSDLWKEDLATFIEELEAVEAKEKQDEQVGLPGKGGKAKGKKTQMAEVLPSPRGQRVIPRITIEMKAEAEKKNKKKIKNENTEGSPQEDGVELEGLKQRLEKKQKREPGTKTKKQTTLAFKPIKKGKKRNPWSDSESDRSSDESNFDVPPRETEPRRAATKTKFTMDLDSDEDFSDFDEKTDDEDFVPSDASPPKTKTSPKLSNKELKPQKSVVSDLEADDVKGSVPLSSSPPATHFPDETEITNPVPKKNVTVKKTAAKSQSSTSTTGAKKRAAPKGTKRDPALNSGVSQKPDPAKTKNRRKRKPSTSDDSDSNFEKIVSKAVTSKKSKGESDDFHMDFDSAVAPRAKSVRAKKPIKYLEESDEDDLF

inhibition [7]	SMILES	IC50 [1]	IC50 [2]	IC50 [3]	IC50 [4]	IC50 [5]	also measured
	Cc1ccc2c(c1)sc1c(=O)[nH]c3ccc(C(=O)NCCCN(C)C)cc3c12	1 µM	1 µM	0.4 µM	2 µM	2 µM	
inactive	Cn1c(=O)c2sc3ccccc3c2c2cc(C3=NCCN3)ccc21	0.4 µM	0.4 µM	0.2 µM	1.3 µM	0.6 µM	Activity [6]: Active; Activity [8]: tde; Activity [9]: tde; Activity [10]: Dose-dependent effect; Activity [11]: Dose-dependent effect; Activity [12]: inactive; ΔTm [13]: 10.7 °C; ΔTm [14]: 15.6 °C; inhibition [15]: Active
	CN(C)CCCNC(=O)c1ccc2[nH]c(=O)c3sc4cc(Br)ccc4c3c2c1	1 µM	0.4 µM	0.4 µM	2 µM	2 µM	
	CN(C)CCCNC(=O)c1ccc2[nH]c(=O)c3sc4ccccc4c3c2c1	1 µM	1 µM	1 µM	2 µM	2 µM	
	CN(C)CCCNC(=O)c1ccc2[nH]c(=O)c3sc4cc([N+](=O)[O-])ccc4c3c2c1	2 µM	2 µM	2 µM	3 µM	23 µM	
	Cn1c(=O)c2sc3sccc3c2c2cc(C#N)ccc21	4.8 µM	> 10 µM	> 10 µM	> 10 µM	> 10 µM	
	Cc1ccc2c(Cl)c(C(=O)Nc3ccc(C(=O)NCCCN(C)C)cc3)sc2c1	2 µM	3 µM	2 µM	3 µM	2 µM	
Active	COc1cc([C@@H]2c3cc4c(cc3[C@@H](O[C@@H]3O[C@@H]5CO[C@@H](C)O[C@H]5[C@H](O)[C@H]3O)[C@H]3COC(=O)[C@H]23)OCO4)cc(OC)c1O						
	CN(C)CCCNC(=O)c1ccc(NC(=O)c2sc3ccccc3c2Cl)cc1		7 µM		7 µM	3 µM	
Active	O=c1[nH]c2ccccc2c2c1sc1cc(C3=NCCN3)ccc12	0.8 µM	1.3 µM	1.2 µM	1.5 µM	1.2 µM	Activity [6]: Active; inhibition [16]: Active; Activity [12]: inactive; ΔTm [13]: 11 °C; ΔTm [14]: 14.6 °C; inhibition [15]: Active
	CN(C)CCCNC(=O)c1ccc(NC(=O)c2sc3cc([N+](=O)[O-])ccc3c2Cl)cc1	2 µM	2 µM	1 µM	2 µM	2 µM	
Active	O=C(Nc1ccccc1)c1sc2cc(C3=NCCN3)ccc2c1Cl	2 µM	2.8 µM	1.3 µM	2 µM	1.4 µM	Activity [17]: inactive; Activity [6]: Active; Activity [12]: inactive; ΔTm [13]: 3 °C; ΔTm [14]: 3.8 °C; inhibition [18]: Active
	CCOC(=O)c1ccc2c(c1)sc1c(=O)[nH]c3ccc(C(=O)NCCCN(C)C)cc3c12	1 µM	2 µM	1 µM	3 µM	3 µM	
	CCOC(=O)c1ccc2c(Cl)c(C(=O)Nc3ccc(C(=O)NCCCN(C)C)cc3)sc2c1	2 µM	3 µM	2 µM	5 µM	2 µM	
	Cn1c(=O)c2sc3ccccc3c2c2cc(C#N)ccc21	8.7 µM	> 10 µM	> 10 µM	> 10 µM	> 10 µM	
	Cn1c(=O)c2sc3sccc3c2c2cc(C3=NCCN3)ccc21	2 µM	1 µM	0.3 µM	2 µM	1 µM	
Active	O=c1[nH]c2ccc(C3=NCCN3)cc2c2c1sc1cc(C3=NCCN3)ccc12	3 µM	≥ 10 µM	≥ 10 µM	≥ 10 µM	≥ 10 µM	ΔTm [19]: 0 °C; ΔTm [20]: 0 °C; Activity [6]: Active; ΔTm [21]: 15.7 °C; Activity [12]: inactive; ΔTm [13]: 22.4 °C; inhibition [15]: Active
	CN(C)CCCNC(=O)c1ccc(NC(=O)c2sc3cc(Br)ccc3c2Cl)cc1	2 µM	2 µM	2 µM	2 µM	2 µM	
Active	O=c1[nH]c2ccc(C3=NCCN3)cc2c2c1sc1ccccc12	0.8 µM	0.9 µM	0.7 µM	1.4 µM	1.6 µM	ΔTm [19]: 0.9 °C; ΔTm [20]: 0 °C; Activity [6]: Active; Activity [8]: tde; Activity [9]: tde; Activity [10]: Dose-dependent effect; Activity [11]: Dose-dependent effect; ΔTm [21]: 4.9 °C; Activity [12]: inactive; ΔTm [13]: 18 °C; inhibition [15]: Active
	Cn1c(=O)c2sc3cc(C#N)ccc3c2c2ccccc21	≥ 10 µM	> 10 µM	> 10 µM	> 10 µM	> 10 µM	
